How the values were obtained:
Assay type in all cases: functional
[1] = system: CCRF-CEM; assay: Anticancer activity against human CCRF-CEM cells assessed as cell growth inhibition measured after 48 hrs by SRB assay
Procedure, shortened: (§1)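 NCI-60 five-dose screen at 100, 10, 1.0, 0.1 and 0.01 µM final. Cells in RPMI-1640 with 5% FBS and 2 mM glutamine were seeded 24 h ahead at 37°C, 5% CO2. Compound exposure was 48 h, followed by TCA fixation and SRB staining, read at 515 nm. GI50 is the concentration giving 50% lower net protein increase than control, using time-zero plates.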

[2] = system: K562; assay: Anticancer activity against human K562 cells assessed as cell growth inhibition measured after 48 hrs by SRB assay; conditions: K562, 48 h; for CC50: read-out: LC50 (the source's name); procedure, shortened: as §1
[3] = system: MOLT-4; assay: Anticancer activity against human MOLT4 cells assessed as cell growth inhibition measured after 48 hrs by SRB assay; conditions: MOLT-4, 48 h; procedure, shortened: as §1
[4] = system: RPMI-8226; assay: Anticancer activity against human RPMI8226 cells assessed as cell growth inhibition measured after 48 hrs by SRB assay; conditions: RPMI-8226, 48 h; for CC50: read-out: LC50 (the source's name); procedure, shortened: as §1
[5] = system: SR; assay: Anticancer activity against human SR cells assessed as cell growth inhibition measured after 48 hrs by SRB assay
Procedure, shortened: (§2)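 NCI 60-cell screen, five-dose mode at 100, 10, 1.0, 0.1 and 0.01 µM. Cells grown in RPMI-1640 with 5% FBS and 2 mM L-glutamine, seeded and held 24 h at 37°C, 5% CO2, then exposed for 48 h. Fixed with cold TCA (10% final), stained with 0.4% SRB and read at 515 nm. Time-zero plates were used. GI50 is the concentration giving 50% lower net protein increase than control.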

[6] = system: A549; assay: Anticancer activity against human A549 cells assessed as cell growth inhibition measured after 48 hrs by SRB assay; conditions: A549, 48 h; procedure, shortened: as §1
[7] = system: HOP-62; assay: Anticancer activity against human HOP62 cells assessed as cell growth inhibition measured after 48 hrs by SRB assay; conditions: HOP-62, 48 h; procedure, shortened: as §1
[8] = system: HOP-92; assay: Anticancer activity against human HOP92 cells assessed as cell growth inhibition measured after 48 hrs by SRB assay; conditions: HOP-92, 48 h; procedure, shortened: as §1
[9] = system: NCI-H226; assay: Anticancer activity against human NCI-H226 cells assessed as cell growth inhibition measured after 48 hrs by SRB assay; conditions: NCI-H226, 48 h; for CC50: read-out: LC50 (the source's name); procedure, shortened: as §1
[10] = system: NCI-H460; assay: Anticancer activity against human NCI-H460 cells assessed as cell growth inhibition measured after 48 hrs by SRB assay; conditions: NCI-H460, 48 h; procedure, shortened: as §1
[11] = system: NCI-H522; assay: Anticancer activity against human NCI-H522 cells assessed as cell growth inhibition measured after 48 hrs by SRB assay; conditions: NCI-H522, 48 h; for CC50: read-out: LC50 (the source's name); procedure, shortened: as §1
[12] = system: COLO 205; assay: Anticancer activity against human COLO205 cells assessed as cell growth inhibition measured after 48 hrs by SRB assay; conditions: COLO 205, 48 h; procedure, shortened: as §1
[13] = system: HCT-116; assay: Anticancer activity against human HCT116 cells assessed as cell growth inhibition measured after 48 hrs by SRB assay; conditions: HCT-116, 48 h; procedure, shortened: as §1
[14] = system: HT-29; assay: Anticancer activity against human HT-29 cells assessed as cell growth inhibition measured after 48 hrs by SRB assay; conditions: HT-29, 48 h; procedure, shortened: as §1
[15] = system: SF-268; assay: Anticancer activity against human SF268 cells assessed as cell growth inhibition measured after 48 hrs by SRB assay; conditions: SF-268, 48 h; procedure, shortened: as §1
[16] = system: SF-295; assay: Anticancer activity against human SF295 cells assessed as cell growth inhibition measured after 48 hrs by SRB assay; conditions: SF-295, 48 h; procedure, shortened: as §1
[17] = system: SNB-19; assay: Anticancer activity against human SNB19 cells assessed as cell growth inhibition measured after 48 hrs by SRB assay; conditions: SNB-19, 48 h; procedure, shortened: as §2
[18] = system: LOX IMVI; assay: Anticancer activity against human LOXIMVI cells assessed as cell growth inhibition measured after 48 hrs by SRB assay; procedure, shortened: as §1
[19] = system: M14; assay: Anticancer activity against human M14 cells assessed as cell growth inhibition measured after 48 hrs by SRB assay; conditions: M14, 48 h; for CC50: read-out: LC50 (the source's name); procedure, shortened: as §1
[20] = system: UACC-257; assay: Anticancer activity against human UACC257 cells assessed as cell growth inhibition measured after 48 hrs by SRB assay; conditions: UACC-257, 48 h; for CC50: read-out: LC50 (the source's name); procedure, shortened: as §2
[21] = system: NCI/ADR-RES; assay: Anticancer activity against human NCI/ADR-RES cells assessed as cell growth inhibition measured after 48 hrs by SRB assay; procedure, shortened: as §1
[22] = system: 786-0; assay: Anticancer activity against human 786-O cells assessed as cell growth inhibition measured after 48 hrs by SRB assay; conditions: 786-0, 48 h; for CC50: read-out: LC50 (the source's name); procedure, shortened: as §1
[23] = system: A498; assay: Anticancer activity against human A498 cells assessed as cell growth inhibition measured after 48 hrs by SRB assay; conditions: A498, 48 h; for CC50: read-out: LC50 (the source's name); procedure, shortened: as §1
[24] = system: UO-31; assay: Anticancer activity against human UO31 cells assessed as cell growth inhibition measured after 48 hrs by SRB assay; conditions: UO-31, 48 h; for CC50: read-out: LC50 (the source's name); procedure, shortened: as §2
[25] = system: DU-145; assay: Anticancer activity against human DU145 cells assessed as cell growth inhibition measured after 48 hrs by SRB assay; conditions: DU-145, 48 h; procedure, shortened: as §1
[26] = system: MCF7; assay: Anticancer activity against human MCF7 cells assessed as cell growth inhibition measured after 48 hrs by SRB assay; conditions: MCF7, 48 h; procedure, shortened: as §1
[27] = system: MDA-MB-231; assay: Anticancer activity against human MDA-MB-231 cells assessed as cell growth inhibition measured after 48 hrs by SRB assay; conditions: MDA-MB-231, 48 h; procedure, shortened: as §1
[28] = system: Hs-578T; assay: Anticancer activity against human Hs578T cells assessed as cell growth inhibition measured after 48 hrs by SRB assay; procedure, shortened: as §1
[29] = system: BT-549; assay: Anticancer activity against human BT549 cells assessed as cell growth inhibition measured after 48 hrs by SRB assay; conditions: BT-549, 48 h; procedure, shortened: as §1
[30] = system: Mycolicibacterium smegmatis; assay: Antibacterial activity against Mycobacterium smegmatis MC2 155 measured after 48 hrs by agar dilution SPOTi assay; conditions: MC2 155, 48 h
Procedure, shortened: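 SPOTi agar dilution on Middlebrook 7H10 without OADC. Cells were passaged in Middlebrook 7H9 and then spotted. Compounds were tested at 100, 50, 20, 10 and 5 mg/L, with kanamycin as positive control. Plates were incubated 48 h at 37°C. MIC was taken as the lowest concentration with no visible growth.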

Compound `COc1ccc(C(=O)/C=C/c2ccc(Cl)cc2)cc1S(=O)(=O)Nc1c(N)nc(SC)[nH]c1=O` has a GI50 [1] of 2.66 µM, an LC50 [1] greater than 100 µM and a GI50 [2] of 2.77 µM. The CC50 [2] was greater than 100 µM, the GI50 [3] was 3.71 µM and the LC50 [3] was greater than 100 µM. For the same compound, the GI50 [4] was 2.17 µM, the CC50 [4] was greater than 100 µM and the GI50 [5] was 3.57 µM. The LC50 (concentration giving 50% net cell kill) [5] was greater than 100 µM, the GI50 [6] was 2.57 µM and the LC50 (concentration killing 50% of cells) [6] was 30 µM. It also gave a GI50 [7] of 1.81 µM, an LC50 [7] of 8.7 µM and a GI50 [8] of 2.59 µM. It also gave an LC50 [8] of 32.6 µM, a GI50 [9] of 2.34 µM and a CC50 [9] of 52.9 µM. The GI50 [10] was 2.49 µM, the LC50 (concentration causing 50% net cell kill) [10] was 29.1 µM and the GI50 [11] was 1.88 µM. For the same compound, the CC50 [11] was 8.83 µM, the GI50 [12] was 1.76 µM and the LC50 (concentration giving 50% net cell kill) [12] was 6.68 µM. It also gave a GI50 [13] of 1.56 µM, an LC50 (concentration killing 50% of cells present at start) [13] of 5.55 µM and a GI50 [14] of 2.93 µM. For the same compound, the LC50 (concentration giving 50% net cell kill) [14] was 45.3 µM, the GI50 [15] was 2.69 µM and the LC50 (concentration giving 50% net cell kill) [15] was 36.1 µM. For the same compound, the GI50 [16] was 2.72 µM, the LC50 [16] was 34.7 µM and the GI50 [17] was 2.52 µM. The LC50 [17] was 32.2 µM, the GI50 [18] was 1.63 µM and the LC50 (concentration giving 50% net cell kill) [18] was 6.34 µM. For the same compound, the GI50 [19] was 2 µM, the CC50 [19] was 15.7 µM and the GI50 [20] was 8.27 µM. The CC50 [20] was 50.1 µM, the GI50 [21] was 40.1 µM and the LC50 [21] was greater than 100 µM. The GI50 [22] was 1.95 µM, the CC50 [22] was 8.74 µM and the GI50 [23] was 10.6 µM. It also gave a CC50 [23] of 47.6 µM, a GI50 [24] of 1.89 µM and a CC50 [24] of 12.9 µM. For the same compound, the GI50 [25] was 3.58 µM, the LC50 [25] was 33.9 µM and the GI50 [26] was 1.97 µM. The LC50 [26] was greater than 100 µM, the GI50 [27] was 3.42 µM and the LC50 [27] was 40.3 µM. The GI50 [28] was 3.56 µM, the LC50 [28] was greater than 100 µM and the GI50 [29] was 1.63 µM. For the same compound, the LC50 [29] was 6.17 µM and the MIC [30] was greater than 175 µM.
Work on `COc1ccc(C(=O)/C=C/c2ccc(Cl)cc2)cc1S(N)(=O)=O` yielded a GI50 [1] of 3.34 µM, an LC50 [1] greater than 100 µM and a GI50 [2] of 0.57 µM. It also gave a CC50 [2] greater than 100 µM, a GI50 [3] of 2.93 µM and an LC50 [3] greater than 100 µM. The GI50 [4] was 2.61 µM, the CC50 [4] was greater than 100 µM and the GI50 [5] was 0.86 µM. For the same compound, the LC50 (concentration giving 50% net cell kill) [5] was greater than 100 µM, the GI50 [6] was 2.69 µM and the LC50 (concentration killing 50% of cells) [6] was 30.8 µM. It also gave a GI50 [7] of 2.51 µM, an LC50 [7] of 31.2 µM and a GI50 [8] of 2.14 µM. For the same compound, the LC50 [8] was 21.4 µM, the GI50 [9] was 3.66 µM and the CC50 [9] was 95.7 µM. It also gave a GI50 [10] of 2.58 µM, an LC50 (concentration causing 50% net cell kill) [10] of 30 µM and a GI50 [11] of 1.93 µM. The CC50 [11] was 12.1 µM, the GI50 [12] was 2.03 µM and the LC50 (concentration giving 50% net cell kill) [12] was 17.4 µM. For the same compound, the GI50 [13] was 1.36 µM, the LC50 (concentration killing 50% of cells present at start) [13] was 5.36 µM and the GI50 [14] was 3.26 µM. The LC50 (concentration giving 50% net cell kill) [14] was 84 µM, the GI50 [15] was 3.13 µM and the LC50 (concentration giving 50% net cell kill) [15] was 38.3 µM. It also gave a GI50 [16] of 3.04 µM, an LC50 [16] of 31.9 µM and a GI50 [17] of 3.1 µM. The LC50 [17] was 33.4 µM, the GI50 [18] was 1.28 µM and the LC50 (concentration giving 50% net cell kill) [18] was 5.47 µM. It also gave a GI50 [19] of 2.13 µM, a CC50 [19] of 21.2 µM and a GI50 [20] of 12.2 µM. The CC50 [20] was 50.8 µM, the GI50 [21] was 3.64 µM and the LC50 [21] was greater than 100 µM. It also gave a GI50 [22] of 1.74 µM, a CC50 [22] of 7.82 µM and a GI50 [23] of 10.4 µM. For the same compound, the CC50 [23] was 47.1 µM, the GI50 [24] was 1.89 µM and the CC50 [24] was 22 µM. For the same compound, the GI50 [25] was 3.42 µM, the LC50 [25] was 36.3 µM and the GI50 [26] was 1.3 µM. The LC50 [26] was greater than 100 µM, the GI50 [27] was 3.48 µM and the LC50 [27] was 40.1 µM. The GI50 [28] was 3.28 µM, the LC50 [28] was greater than 100 µM and the GI50 [29] was 2.29 µM. The LC50 [29] was 27.3 µM and the MIC [30] was greater than 175 µM.
